Laboratory results: ChEMBL document CHEMBL1132203, “Synthesis and biological properties of novel pyridinioalkanoyl thiolesters (PATE) as anti-HIV-1 agents that target the viral nucleocapsid protein zinc fingers” (J Med Chem, 1999)

Assays:
[1] = system: Human immunodeficiency virus 1; assay: Antiviral activity against HIV-1 infected CEM-SS cells was determined in XTT cytoprotection assay; assay type: functional, organism-based; settings: Human immunodeficiency virus 1, CEM-SS
In short: (§1)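 CEM-SS cells infected with HIV-1 RF at MOI 0.01, scored by XTT dye-reduction cytoprotection. EC50 is the concentration giving 50% protection of infected cells. IC50 is the concentration causing 50% cytotoxicity (growth inhibition). High test concentration 316 μM.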

[2] = system: Human immunodeficiency virus 1; assay: Effective antiviral concentration against HIV-1 infected CEM-SS cells; assay type: functional, organism-based; settings: Human immunodeficiency virus 1, CEM-SS; in short: as §1
[3] = system: Human immunodeficiency virus 1; assay: Nucleocapsid p7 protein (NCp7) zinc finger domain reactivity was measured by Trp37 fluorescence assay expressed as the average decrease in relative fluorescence units over 30 min; assay type: functional
In short: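 Recombinant HIV-1 NCp7 (pET3A construct expressed in E. coli BL21); intrinsic fluorescence of Trp37 in the C-terminal zinc finger monitored over 30 min after compound addition. Value is the mean fall in relative fluorescence units per minute across 30 min, taken as a readout of Zn ejection. Dithiane or DIBA-1 served as reference. Where glutathione pretreatment was used, 2 mM compound was held 2 h at 37 °C with 2–8 M excess reduced glutathione, then diluted 40-fold to 50 μM final compound.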

Compound: Cc1ccnc(NS(=O)(=O)c2ccc(-n3sc4ccccc4c3=O)cc2)n1
- IC50 [1]: 57.4 µM
- EC50 [2]: 8.8 µM

Compound: Cc1cc(NS(=O)(=O)c2ccc(NC(=O)c3ccccc3SSc3ccccc3C(=O)Nc3ccc(S(=O)(=O)Nc4cc(C)on4)cc3)cc2)no1
- IC50 [1]: 27.6 µM
- EC50 [2]: 1.9 µM

Compound: O=C(Nc1ccc(S(=O)(=O)c2ccc(NS(=O)(=O)Cc3ccccc3[N+](=O)[O-])cc2)cc1)c1ccccc1SSc1ccccc1C(=O)Nc1ccc(S(=O)(=O)c2ccc(NS(=O)(=O)Cc3ccccc3[N+](=O)[O-])cc2)cc1
- IC50 [1]: > 316 µM
- EC50 [2]: 12.3 µM
- Activity [3]: 1.5 RFU min-1

Compound: NS(=O)(=O)c1ccc(NC(=O)c2ccccc2SSc2ccccc2C(=O)Nc2ccc(S(N)(=O)=O)cc2)cc1
- IC50 [1]: 217 µM
- EC50 [2]: 0.85 µM

Compound: O=C(CCCCBr)Sc1ccccc1C(=O)Nc1ccc(S(=O)(=O)c2ccc([N+](=O)[O-])cc2)cc1
- IC50 [1]: 21.7 µM
- EC50 [2]: 1.6 µM
- Activity [3]: 1 RFU min-1

Compound: CC(=O)NS(=O)(=O)c1ccc(NC(=O)c2cccc(NC(=O)CCCl)c2)cc1
- IC50 [1]: 103 µM
- EC50 [2]: 38 µM
- Activity [3]: 3.9 RFU min-1

Compound: O=C(Nc1ccc(S(=O)(=O)Nc2nccs2)cc1)c1ccccc1SSc1ccccc1C(=O)Nc1ccc(S(=O)(=O)Nc2nccs2)cc1
- IC50 [1]: 18 µM
- EC50 [2]: 1 µM

Compound: O=C(Nc1ccc(S(=O)(=O)c2ccc(NC(=O)c3ccccc3SSc3ccccc3C(=O)Nc3ccc(S(=O)(=O)c4ccc(NC(=O)c5cccs5)cc4)cc3)cc2)cc1)c1cccs1
- IC50 [1]: 190 µM
- EC50 [2]: 12.2 µM

Compound: O=C(Nc1ccc(S(=O)(=O)Nc2ccc(Cl)nn2)cc1)c1ccccc1SSc1ccccc1C(=O)Nc1ccc(S(=O)(=O)Nc2ccc(Cl)nn2)cc1
- IC50 [1]: 18.3 µM
- EC50 [2]: 2.9 µM

Compound: O=C(CCCC[n+]1ccccc1)Sc1ccccc1C(=O)Nc1ccc(S(=O)(=O)c2ccc(NS(=O)(=O)Cc3ccccc3[N+](=O)[O-])cc2)cc1.[Br-]
- IC50 [1]: > 316 µM
- EC50 [2]: 2.9 µM
- Activity [3]: 0.86 RFU min-1

Compound: NS(=O)(=O)c1ccc(CCNC(=O)c2ccccc2SSc2ccccc2C(=O)NCCc2ccc(S(N)(=O)=O)cc2)cc1
- IC50 [1]: 52.8 µM
- EC50 [2]: 0.41 µM
- Activity [3]: 2.7 RFU min-1

Compound: O=C(Nc1ccc(S(=O)(=O)Nc2ncccn2)cc1)c1ccccc1SSc1ccccc1C(=O)Nc1ccc(S(=O)(=O)Nc2ncccn2)cc1
- IC50 [1]: 46.4 µM
- EC50 [2]: 2 µM

Compound: Cc1nnc(NS(=O)(=O)c2ccc(-n3sc4ccccc4c3=O)cc2)s1
- IC50 [1]: 17.3 µM
- EC50 [2]: 7.8 µM

Compound: Cc1cc(C)nc(NS(=O)(=O)c2ccc(NC(=O)c3ccccc3SSc3ccccc3C(=O)Nc3ccc(S(=O)(=O)Nc4nc(C)cc(C)n4)cc3)cc2)n1
- IC50 [1]: 32.2 µM
- EC50 [2]: 1.6 µM

Compound: Cc1cc(C)nc(NS(=O)(=O)c2ccc(-n3sc4ccccc4c3=O)cc2)n1
- IC50 [1]: 17.1 µM
- EC50 [2]: 6.9 µM

Compound: NS(=O)(=O)c1ccc(NS(=O)(=O)c2ccc(NC(=O)c3ccccc3SSc3ccccc3C(=O)Nc3ccc(S(=O)(=O)Nc4ccc(S(N)(=O)=O)cc4)cc3)cc2)cc1
- IC50 [1]: 43 µM
- EC50 [2]: 2.3 µM

Compound: O=C(Nc1ccc(S(=O)(=O)Nc2cnc3ccccc3n2)cc1)c1ccccc1SSc1ccccc1C(=O)Nc1ccc(S(=O)(=O)Nc2cnc3ccccc3n2)cc1
- IC50 [1]: 22.2 µM
- EC50 [2]: 0.72 µM

Compound: COc1cnc(NS(=O)(=O)c2ccc(-n3sc4ccccc4c3=O)cc2)nc1
- IC50 [1]: 57.6 µM
- EC50 [2]: 17.8 µM

Compound: Cc1nnc(NS(=O)(=O)c2ccc(NC(=O)c3ccccc3SSc3ccccc3C(=O)Nc3ccc(S(=O)(=O)Nc4nnc(C)s4)cc3)cc2)s1
- IC50 [1]: 18.6 µM
- EC50 [2]: 3.4 µM

Compound: O=C(NS(=O)(=O)c1ccc(-n2sc3ccccc3c2=O)cc1)c1ccccc1
- IC50 [1]: 49.5 µM
- EC50 [2]: 9.3 µM

Compound: O=c1c2ccccc2sn1-c1ccc(S(=O)(=O)Nc2ncccn2)cc1
- IC50 [1]: 50.8 µM
- EC50 [2]: 6.5 µM

Compound: O=C(Nc1ccc(S(=O)(=O)Nc2ccnn2-c2ccccc2)cc1)c1ccccc1SSc1ccccc1C(=O)Nc1ccc(S(=O)(=O)Nc2ccnn2-c2ccccc2)cc1
- IC50 [1]: 19.5 µM
- EC50 [2]: 0.33 µM

Compound: COc1cc(NS(=O)(=O)c2ccc(NC(=O)c3ccccc3SSc3ccccc3C(=O)Nc3ccc(S(=O)(=O)Nc4cc(OC)ncn4)cc3)cc2)ncn1
- IC50 [1]: 46.5 µM
- EC50 [2]: 1.6 µM

Compound: COc1cc(NS(=O)(=O)c2ccc(NC(=O)c3ccccc3SSc3ccccc3C(=O)Nc3ccc(S(=O)(=O)Nc4cc(OC)nc(OC)n4)cc3)cc2)nc(OC)n1
- IC50 [1]: 52.5 µM
- EC50 [2]: 2.1 µM

Compound: Cc1cc(NS(=O)(=O)c2ccc(-n3sc4ccccc4c3=O)cc2)nc(C)n1
- IC50 [1]: 39.7 µM
- EC50 [2]: 6.5 µM

Compound: CC(=O)NS(=O)(=O)c1ccc(NC(=O)c2ccccc2SSc2ccccc2C(=O)Nc2ccc(S(=O)(=O)NC(C)=O)cc2)cc1
- IC50 [1]: > 200 µM
- EC50 [2]: 1.5 µM

Compound: O=C(Nc1ccc(S(=O)(=O)Nc2ccccn2)cc1)c1ccccc1SSc1ccccc1C(=O)Nc1ccc(S(=O)(=O)Nc2ccccn2)cc1
- IC50 [1]: 17.8 µM
- EC50 [2]: 1.1 µM

Compound: O=c1c2ccccc2sn1-c1ccc(S(=O)(=O)Nc2ccc(Cl)nn2)cc1
- IC50 [1]: 19.2 µM
- EC50 [2]: 7.1 µM

Compound: CC(=O)NS(=O)(=O)c1ccc(-n2sc3ccccc3c2=O)cc1
- IC50 [1]: 34 µM
- EC50 [2]: 12.6 µM

Compound: CC(=O)NS(=O)(=O)c1ccc(NC(=O)c2ccccc2NC(=O)CCl)cc1
- IC50 [1]: 202 µM
- Activity [3]: 0.3 RFU min-1

Compound: N=C(N)NS(=O)(=O)c1ccc(NC(=O)c2ccccc2SSc2ccccc2C(=O)Nc2ccc(S(=O)(=O)N=C(N)N)cc2)cc1
- IC50 [1]: > 316 µM
- EC50 [2]: 111 µM

Compound: NS(=O)(=O)c1ccc(NS(=O)(=O)c2ccc(-n3sc4ccccc4c3=O)cc2)cc1
- IC50 [1]: 18.1 µM
- EC50 [2]: 6.2 µM

Compound: COc1cnc(NS(=O)(=O)c2ccc(NC(=O)c3ccccc3SSc3ccccc3C(=O)Nc3ccc(S(=O)(=O)Nc4ncc(OC)cn4)cc3)cc2)nc1
- IC50 [1]: 55.5 µM
- EC50 [2]: 2.1 µM

Compound: NS(=O)(=O)c1ccc(-n2sc3ccccc3c2=O)cc1
- IC50 [1]: 16.2 µM

Compound: COc1cc(NS(=O)(=O)c2ccc(-n3sc4ccccc4c3=O)cc2)nc(OC)n1
- IC50 [1]: 56.6 µM
- EC50 [2]: 7.6 µM

Compound: Cc1ccnc(NS(=O)(=O)c2ccc(NC(=O)c3ccccc3SSc3ccccc3C(=O)Nc3ccc(S(=O)(=O)Nc4nccc(C)n4)cc3)cc2)n1
- IC50 [1]: 56.7 µM
- EC50 [2]: 4.2 µM

Compound: O=c1c2ccccc2sn1-c1ccc(S(=O)(=O)Nc2cnc3ccccc3n2)cc1
- IC50 [1]: 54.7 µM
- EC50 [2]: 9.2 µM

Compound: COc1ccc(NS(=O)(=O)c2ccc(NC(=O)c3ccccc3SSc3ccccc3C(=O)Nc3ccc(S(=O)(=O)Nc4ccc(OC)nn4)cc3)cc2)nn1
- IC50 [1]: 53.8 µM
- EC50 [2]: 4.2 µM

Compound: O=c1c2ccccc2sn1-c1ccc(S(=O)(=O)c2ccc([N+](=O)[O-])cc2)cc1
- IC50 [1]: > 316 µM
- Activity [3]: 4.1 RFU min-1

Compound: Cc1noc(NS(=O)(=O)c2ccc(NC(=O)c3ccccc3SSc3ccccc3C(=O)Nc3ccc(S(=O)(=O)Nc4onc(C)c4C)cc3)cc2)c1C
- IC50 [1]: 44.2 µM
- EC50 [2]: 2.5 µM

Compound: Cc1noc(NS(=O)(=O)c2ccc(-n3sc4ccccc4c3=O)cc2)c1C
- IC50 [1]: 39 µM
- EC50 [2]: 12.8 µM

Compound: COc1ccc(NS(=O)(=O)c2ccc(-n3sc4ccccc4c3=O)cc2)nn1
- IC50 [1]: 55.3 µM
- EC50 [2]: 22.6 µM

Compound: O=C(NS(=O)(=O)c1ccc(NC(=O)c2ccccc2SSc2ccccc2C(=O)Nc2ccc(S(=O)(=O)NC(=O)c3ccccc3)cc2)cc1)c1ccccc1
- IC50 [1]: 54.1 µM
- EC50 [2]: 3.8 µM

Compound: Cc1cc(NS(=O)(=O)c2ccc(-n3sc4ccccc4c3=O)cc2)no1
- IC50 [1]: 54.6 µM
- EC50 [2]: 8.7 µM

Compound: Cc1cc(NS(=O)(=O)c2ccc(NC(=O)c3ccccc3SSc3ccccc3C(=O)Nc3ccc(S(=O)(=O)Nc4cc(C)nc(C)n4)cc3)cc2)nc(C)n1
- IC50 [1]: 18.2 µM
- EC50 [2]: 1.9 µM

Compound: CC(=O)NS(=O)(=O)c1ccc(NC(=O)c2ccccc2NC(=O)CCCC[n+]2ccccc2)cc1.[Br-]
- IC50 [1]: > 316 µM
- Activity [3]: 2.6 RFU min-1

Compound: CC(=O)NS(=O)(=O)c1ccc(NC(=O)c2ccccc2NC(=O)CCCl)cc1
- IC50 [1]: > 316 µM
- Activity [3]: 2 RFU min-1

Compound: O=C(CCCCBr)Sc1ccccc1C(=O)Nc1ccc(S(=O)(=O)c2ccc(NS(=O)(=O)Cc3ccccc3[N+](=O)[O-])cc2)cc1
- IC50 [1]: > 316 µM
- Activity [3]: 1.9 RFU min-1

Compound: Cc1nc(NS(=O)(=O)c2ccc(NC(=O)c3ccccc3SSc3ccccc3C(=O)Nc3ccc(S(=O)(=O)Nc4nc(C)c(C)o4)cc3)cc2)oc1C
- IC50 [1]: 46.4 µM
- EC50 [2]: 2.4 µM
